The EternaBench riboswitch data

System: MS2 coat protein
Test: apparent Kd, MS2 coat protein; higher = weaker binding; RNA-MaP array
Outline: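 Designed RNAs were transcribed on an Illumina sequencing chip from sequenced DNA templates. They were incubated at room temperature with fluorescently labeled MS2 coat protein at 1.5 nM to 3 μM, for 0.8–1.5 h at the lowest to 10–20 min at the highest concentrations, in Tris-HCl pH 7.5 buffer with KCl, MgCl2, BSA, DTT, tRNA and Tween20, with or without input ligand. Apparent Kd is the median of per-cluster binding-curve fits. Designs measured on fewer than 10 clusters were excluded.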

[1] = designed as: OFF switch for flavin mononucleotide, no ligand
[2] = ligand present: flavin mononucleotide, designed as: OFF switch for flavin mononucleotide
[3] = designed as: ON switch for theophylline, no ligand
[4] = ligand present: theophylline, designed as: ON switch for theophylline
[5] = designed as: ON switch for flavin mononucleotide, no ligand
[6] = ligand present: flavin mononucleotide, designed as: ON switch for flavin mononucleotide
[7] = designed as: ON switch for tryptophan, no ligand
[8] = ligand present: tryptophan, designed as: ON switch for tryptophan

| Sequence | apparent Kd [1] [nM] | apparent Kd [2] [nM] | further results |
| --- | --- | --- | --- |
| GUUAGUCCACGAGGAUAUCGAAAUCGGCCCAGUGAAUUUUCACAUGAGGAUCACCCAUGUCAUAUCGAGAAGGCGUCUGAAAGC | 35.7 | 41.9 |  |
| CUUGUGGCACAGGAUAUUCCGACGUAAUCAAAUGAAGAAGGGUGCACAUGAGGAUCACCCAUGUGUGAACACAA | 12.3 | 26.8 |  |
| CUUAUACAUGAGGAUCACCCAUGUGGUGAUACCAGCCACGAUCAAGGCCCUUGGCAGCACAAAGGGAAUAAUAUGAUUACAAAAC |  |  | apparent Kd [3]: 227 nM; apparent Kd [4]: 212 nM |
| CCAUUGUCAGGAUAUUGUGGUUUAGCGUCGAAAGGGCUUAGCAAGAAGGGACAUGAGGAUCACCCAUGUGUAGU | 33.8 | 146 |  |
| AUGCCACCAUACCGCAGUAAUACAUGAGGAUCACCCAUGUAGGAGGAUAUACUUUUGGUAAUGAUGUAGAAGGCCUAGUGGUAC |  |  | apparent Kd [5]: 5.91 nM; apparent Kd [6]: 6.09 nM |
| GCGGAACAUGAGGAUCACCCAUGUAAGGAUAUCGUGAGGGAACGGCAGCAACACUGAUCGAGAAGGUACAGGGC | 23 | 36.4 |  |
| CCGCGCGUAGGAUAUACUAGUGUAUCAGUCGGUAUUGGAAAACAUGAGGAUCACCCAUGUAGAAGGACGCUAAU | 8.4 | 10.5 |  |
| GUGACUAAAUGCAAGGAUAUCCGCGGCGGUACAUGAGGAUCACCCAUGUCAAGAGUCCACUGGCAGGAGAAGGUGCCCUGCGUCAU |  |  | apparent Kd [5]: 7.57 nM; apparent Kd [6]: 6.07 nM |
| UGCUUUUACGGAGGAUAUCUUUGGUCGUUAUGAAGAGAAGGCCGUCCUAACAUGAGGAUCACCCAUGUAUCUCAUUACAGUCUC |  |  | apparent Kd [5]: 22.9 nM; apparent Kd [6]: 16.3 nM |
| GCUGCCGUCGGUGAAAACUCCCAUGCAGAUACCAGCGCAUUCCGCCGCCCUUGGCAGCUGCAUACAUGAGGAUCACCCAUGUGUU |  |  | apparent Kd (designed as: OFF switch for theophylline, no ligand): 84.4 nM; apparent Kd (ligand present: theophylline, designed as: OFF switch for theophylline): 147 nM |
| CGACUCCCAGAGAAGGCCGCAAACAUGAGGAUCACCCAUGUACUACCUGAGUCUCGGGCGGUACCGGAGGAUAUCUAGGCUCGC |  |  | apparent Kd [5]: 26.6 nM; apparent Kd [6]: 10.9 nM |
| GUUUACAUGAGGAUCACCCAUGUCGCCGGCCGAGGACCGGUACGGCCGCCACUCGUCCUAAUGGCACUUGACUUCCCUAUUAAGU |  |  | apparent Kd [7]: 20.3 nM; apparent Kd [8]: 24.3 nM |
| CGGUAGUUUUAGAAGGAGCAACCAAGUUUACAUGAGGAUCACCCAUGUGUGAGGAUAUGUUAAGGCUAGGAUAUAAUAGAACCU | 25.4 | 23.4 |  |
| CUCGCGUGAGGAUAUGCCACGCCCGAAAGGCCGGGUCAUCGGCAGAAGGCACAUGAGGAUCACCCAUGUAUCGC | 13.3 | 63.9 |  |
| CCUUAGUGAGGAUAUGCAUAGCCUUGGCGGCCAGGAGCCAAGCAGAAGGCACAUGAGGAUCACCCAUGUCCGGU | 16.6 | 22.8 |  |
| GGGACCACUCUUGGGCCGCUGACAUGAGGAUCACCCAUGUAUAGAAGGAGGGUGGCUAAUCACACCUAGGAUAUAUACAAGACU | 12 | 11 |  |
| AAGAAAUUCUCACAUGAGGAUCACCCAUGUCCACACGACUAGAGAAGGGCCUUCUACGUGCACUGGCAGGAUAUCUAACCGGGA | 140 | 87.5 |  |
| UUAUCGGUCUCAGGAUAUCAGUAUCACUCAUUAUGAGAAGGGAGACACUCCGGAACAUGAGGAUCACCCAUGUGGGCCUUGGGU | 172 | 103 |  |
| GAUGAGCGCACGGGAAUAAACAUGAGGAUCACCCAUGUCGUUAGAAGGGUAUUCGCCGGGACCAUACAGGAUAUAACGCGUCAC |  |  | apparent Kd [5]: 25.7 nM; apparent Kd [6]: 21 nM |
| GAACACCAGAAGAAGGGAGACAUGAGGAUCACCCAUGUUUAAAUACGAAAUAAGGUAAAAGCAACACAGGAUAUUCGGCUCUAC |  |  | apparent Kd [5]: 22.6 nM; apparent Kd [6]: 18 nM |
| UGUGACCGCCAUUCUCGCGACAUGAGGAUCACCCAUGUUUCCAGAAGGCUCCAGGCUUGUGCUCGAGAGGAUAUGGGAAGAUUC | 28.4 | 26.5 |  |

| Sequence | apparent Kd [1] [nM] | apparent Kd [2] [nM] | further results |
| --- | --- | --- | --- |
| CUCGGCGCCCAAGGAUAUAGUGGAGGUAAGAAACUAGAAGGUGGUGUGCUAACAUGUUGUCCUUUACAUGAGGAUCACCCAUGU | 38.6 | 32.9 |  |
| GAAUUAGUGUUGGAGGAUAUCCCAUGUCUUACAUGAGGAUCACCCAUGUCCGGACAACGACAAAAGGAGAAGGCCAUCAUCAUGUC |  |  | apparent Kd [5]: 772 nM; apparent Kd [6]: 80.8 nM |
| CUCUUAGAAGGAUAUUAAUAAUGUUACAUGAGGAUCACCCAUGUCUCAAUAUGUGACCGUUAAGAAGGUCUAUCGC | 9.2 | 8.16 |  |
| GCAGGAAAGCAGAAGGACACCACAUGAGGAUCACCCAUGUCGGCGCUGACUUUGAUCUUGAGGAUGUAGGAUAUGCGUUUCGGA | 8.76 | 17.4 |  |
| AGGACAUGAGGAUCACCCAUGUGAUGACAUUUCCUAGAACCGAAGGAUAUGCAAACGGAACCCGCGCAGAAGGUCGCUAACCUU | 57.5 | 42.5 |  |
| ACCCUGUGAGGAUAUAUGCGGUUUGAACCAGAUCAGAAAUAAUAGAAGGCACAUGAGGAUCACCCAUGUUUCUC | 27.9 | 22.8 |  |
| GAAAUAGUAGUUAGGAUAUGUAAUUGAAGACAUAUACAGAAGGAACAUGAGGAUCACCCAUGUAUUGGGAUGGA | 196 | 126 |  |
| UGCGUCGUUUAGAAGGGAGUGGCCCAACAUGAGGAUCACCCAUGUGACGCUCAGAAUGUAUUUGCUCAGGAUAUAAAUGUCUUU | 162 | 123 |  |
| CAUGACAUGAGGAUCACCCAUGUAUCCAGUCGAGGACCGGUACGGCCGCCACUCGGUGCCUUCAAAUUUACAGACAGGUGACAGG |  |  | apparent Kd [7]: 33.7 nM; apparent Kd [8]: 22.8 nM |
| UGUCGUAAAGGAUAUACAUGAGGAUCACCCAUGUCGGCCGUUAGGCCGUAAGGUGUGCGUAGAAGGUUACAUUG | 191 | 149 |  |
| AGUCGUACCAAGAAGGUACCCGGCUAAUGGUGGUAAGGAUAUUGUACGAACCCUAACAUGAGGAUCACCCAUGUCCACAGUGGG | 53.5 | 33 |  |
| CACGUACAUGAGGAUCACCCAUGUAUGUCCGAAACGCGAGUACAGGAUAUGAUAUGGAGAAGUCUUCAGAAGGGUACAAAUCGC |  |  | apparent Kd [5]: 58.4 nM; apparent Kd [6]: 21.6 nM |
| AAUGUGUAAGGAUAUACCGUUCAGUCUCUCCACAAUCGAUGGUAGAAGGUACAUGAGGAUCACCCAUGUGAGGA | 14.9 | 15.2 |  |
| CAAUACGAUGUCAGGAUAUUAUUUCAAGUAGACGGUAAGAAGGGACAUGAGGAUCACCCAUGUACGGAAUACGC | 6.35 | 6.32 |  |
| UAUUGCAAUGUGAGGAUAUCUCAAGAAAAGACAAGAGAGAAGGCACAUGAGGAUCACCCAUGUUAGAAACAAAA | 19.3 | 110 |  |
| GUCUCUCGCUUAGGAUAUCAGCACGAUUAUCCCUGAGAAGGAAGUGACAGACAUGAGGAUCACCCAUGUAUCCAAGGUUCGAAG | 15.6 | 15 |  |
| CGUUACAUAGAGAAGGUUCAUAAGAUCAAAUAACAUGAGGAUCACCCAUGUAUGUAAGCAUGAGGAAAGGAUAUCUACCGCCAG |  |  | apparent Kd [5]: 144 nM; apparent Kd [6]: 70.1 nM |
| GAAGAUCCGUAAGAUACCAGUGCAGAUCGGCACAUGAGGAUCACCCAUGUAAAGCAAGAACACCCUUGGCAGCUUUCGUAACAAC |  |  | apparent Kd [3]: 158 nM; apparent Kd [4]: 10.3 nM |
| AGUGAGGUUCUAGGAUAUCUCCCUCGAGUGCAGCUACAUGAGGAUCACCCAUGUCAUGGGUGUCGAGAGAAGGAGAAGGGCUUA | 74.5 | 104 |  |
| UGACUGUCGAAAGGAUAUGGUCGCACGCACACAUCAGUGUUUCACAUGAGGAUCACCCAUGUGGUCCAGAAGGUUCAUAAAUAU |  |  | apparent Kd [5]: 197 nM; apparent Kd [6]: 122 nM |
